Reference: ChEMBL document CHEMBL1629439, “High-throughput identification of antibacterials against methicillin-resistant Staphylococcus aureus (MRSA) and the transglycosylase” (Bioorg Med Chem, 2010)
≈ marks a conversion by molar mass, not a printed value. Calls of active or inactive are those of the source. The calls are words filed in the database; no cut-off is given here.

Assays:
[1] = system: Staphylococcus aureus; assay: Antimicrobial activity against oxacillin- and methicillin-resistant Staphylococcus aureus isolate Sa-OXA-R2 after 18 to 24 hrs by alamar blue assay; assay type: functional
How it was run: (§1)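 Broth microdilution per NCCLS standard, Mueller-Hinton broth, 8-point twofold dilutions; exponentially growing cells at 5 10^5 cells/ml with compound, 18–24 h at 37 C; 20% Alamar blue added, fluorescence read; MIC90 taken as lowest concentration preventing at least 90% growth.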

[2] = system: Escherichia coli; assay: Antimicrobial activity against Escherichia coli ATCC […] after 18 to 24 hrs by alamar blue assay; assay type: functional
How it was run: (§2)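 Broth microdilution per NCCLS in Mueller-Hinton broth, 8-point twofold dilutions, 384-well format. Exponential-phase cells at 5 × 10^5 cells/ml incubated with compound 18–24 h at 37 °C, then 20% Alamar blue added and fluorescence read. MIC90 taken as the lowest concentration preventing at least 90% bacterial growth.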

[3] = system: Mycolicibacterium smegmatis; assay: Antimicrobial activity against Mycobacterium smegmatis BCRC 11565 after 18 to 24 hrs by alamar blue assay; assay type: functional; how it was run: as §2
[4] = Displacement of fluorescein-labeled moenomycin from transglycosylase in Escherichia coli ATCC […] assessed as inhibition of lipid II polymerization after 30 mins by fluorescence anisotropy binding assay; set-up: species or system Staphylococcus aureus
How it was run: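 Full-length bifunctional PBP (TGase) at 10 µg/ml mixed with 100 nM fluorescent moenomycin in 10 mM Tris, 100 mM NaCl, pH 8.0, in 1536-well plates. 1 µl of 1 mM compound stock added. 10 µM moenomycin and 2.5% DMSO served as positive and negative controls. After 30 min, drop in fluorescence anisotropy read. Ki derived from Kd and IC50. Same SA enzyme serves all S. aureus strains.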

[5] = Displacement of fluorescein-labeled moenomycin from Mycobacterium tuberculosis transglycosylase assessed as inhibition of lipid II polymerization after 30 mins by fluorescence anisotropy binding assay
How it was run: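 Full-length bifunctional PBP (10 µg/ml) with 100 nM fluorescein-labelled moenomycin in 10 mM Tris, 100 mM NaCl, pH 8.0; compound added from 1 mM stocks; 30 min incubation, anisotropy decrease read; 10 µM moenomycin and 2.5% DMSO controls. For dose series, Ki derived from probe Kd and IC50.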

[6] = system: Staphylococcus aureus; assay: Antimicrobial activity against methicillin-resistant Staphylococcus aureus isolate NTUH4722 after 18 to 24 hrs by alamar blue assay; assay type: functional; how it was run: as §1
[7] = Inhibition of transglycosylase in Escherichia coli ATCC […] assessed as inhibition of NBD- labelled lipid II polymerization
How it was run: (§3)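 100 µM NBD-labelled lipid II incubated 30 min with full-length PBP (EC, SA or Mtb) and 10 ng/µl N-acetylmuramidase in 50 mM Tris-HCl pH 8.0, 10 mM MgCl2, 0.1% Triton X-100, 10% DMSO, 15% MeOH. Supernatant run on anion-exchange HPLC with 20 mM–0.5 M ammonium acetate gradient. Inhibition calculated from substrate peak-area percentage. IC50 determined. S. aureus strains share one SA enzyme.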

[8] = Inhibition of transglycosylase in Staphylococcus aureus ATCC 29213 assessed as inhibition of NBD- labelled lipid II polymerization; how it was run: as §3
[9] = Inhibition of transglycosylase in Staphylococcus aureus ATCC 33592 assessed as inhibition of NBD- labelled lipid II polymerization; how it was run: as §3
[10] = Inhibition of transglycosylase in Staphylococcus aureus isolate NTUH4722 assessed as inhibition of NBD- labelled lipid II polymerization; how it was run: as §3
[11] = Inhibition of transglycosylase in Staphylococcus aureus isolate Sa-OXA-R2 assessed as inhibition of NBD- labelled lipid II polymerization; how it was run: as §3
[12] = Inhibition of Mycobacterium tuberculosis transglycosylase assessed as inhibition of NBD- labelled lipid II polymerization
How it was run: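 Full-length PBP incubated 30 min with 100 µM NBD-labelled lipid II, 10 ng/µl N-acetylmuramidase in 50 mM Tris-HCl pH 8.0, 10 mM MgCl2, 0.1% Triton X-100, 10% DMSO, 15% MeOH; supernatant on anion-exchange HPLC, ammonium acetate gradient (20 mM–0.5 M); inhibition from substrate peak area percentage.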

[13] = system: Staphylococcus aureus; assay: Antimicrobial activity against methicillin-resistant Staphylococcus aureus ATCC 33592 after 18 to 24 hrs by alamar blue assay; assay type: functional; how it was run: as §1
[14] = system: Staphylococcus aureus; assay: Antimicrobial activity against wild-type Staphylococcus aureus ATCC 29213 after 18 to 24 hrs by alamar blue assay; settings: for MIC90: Staphylococcus aureus, ATCC 29213
[15] = system: Bacillus subtilis; assay: Antimicrobial activity against Bacillus subtilis ATCC 23857 after 18 to 24 hrs by alamar blue assay; assay type: functional; how it was run: as §2
[16] = system: Pseudomonas aeruginosa; assay: Antimicrobial activity against Pseudomonas aeruginosa ATCC 25619 after 18 to 24 hrs by alamar blue assay; assay type: functional; how it was run: as §2
[17] = system: Acinetobacter baumannii; assay: Antimicrobial activity against Acinetobacter baumannii ATCC 49139 after 18 to 24 hrs by alamar blue assay; assay type: functional; how it was run: as §2
[18] = system: Stenotrophomonas maltophilia; assay: Antimicrobial activity against Stenotrophomonas maltophilia ATCC 13637 after 18 to 24 hrs by alamar blue assay; assay type: functional; how it was run: as §2
[19] = system: Serratia marcescens; assay: Antimicrobial activity against Serratia marcescens ATCC 14756 after 18 to 24 hrs by alamar blue assay; assay type: functional; how it was run: as §2
[20] = Inhibition of transglycosylase assessed as inhibition of NBD- labelled lipid II polymerization; how it was run: as §3
[21] = system: Staphylococcus aureus; assay: Antimicrobial activity against Staphylococcus aureus ATCC 29213 after 18 to 24 hrs by alamar blue assay
[22] = system: Escherichia coli; assay: Displacement of fluorescein-labeled moenomycin from transglycosylase in Escherichia coli ATCC […] assessed as inhibition of lipid II polymerization at 100 uM after 30 mins by fluorescence anisotropy binding assay
[23] = Mycolicibacterium smegmatis, BCRC 11565
[24] = Staphylococcus aureus, ATCC 33592
[25] = Pseudomonas aeruginosa, ATCC 25619, read-out: MIC
[26] = Acinetobacter baumannii, ATCC 49139, read-out: MIC
[27] = Stenotrophomonas maltophilia, ATCC 13637, read-out: MIC
[28] = Serratia marcescens, ATCC 14756, read-out: MIC

Structure (SMILES) | MIC90 [1] [µM] | MIC90 ([2]; Escherichia coli) [µM] | MIC90 [3, 23] [µM] | Ki [4] [µM] | MIC90 [6] [µM] | IC50 [7] [nM] | IC50 [8] [µM] | IC50 [9] [µM] | IC50 [10] [µM] | IC50 [11] [µM] | MIC90 [13, 24] [µM] | MIC90 [14] [µM] | MIC [15] [µg/mL] | MIC [16, 25] [µg/mL] | MIC [17, 26] [µg/mL] | MIC [18, 27] [µg/mL] | MIC [19, 28] [µg/mL] | IC90 [20] [µM] | also measured
C=C(C/C=C(\C)CCC=C(C)C)CCC(C)(C)/C=C/CC/C(C)=C/CO[C@@H](COP(=O)(O)O[C@H]1O[C@H](C(N)=O)[C@@](C)(O)[C@H](OC(N)=O)[C@H]1O[C@@H]1O[C@H](CO[C@@H]2O[C@H](CO)[C@@H](O)[C@H](O)[C@H]2O)[C@@H](O[C@@H]2O[C@H](C)[C@@H](O[C@@H]3O[C@H](C(=O)NC4=C(O)CCC4=O)[C@H](O)[C@H](O)[C@H]3O)[C@H](O)[C@H]2NC(C)=O)[C@H](O)[C@H]1NC(C)=O)C(=O)O [MOENOMYCIN A] | 33 (≈ 52.2 µg/mL) | 160 (≈ 253 µg/mL) | 2.5 (≈ 3.96 µg/mL) | 1.1 | 33 (≈ 52.2 µg/mL) | 28 | 0.034 | 0.034 | 0.034 | 0.034 | 11 (≈ 17.4 µg/mL) | 3 (≈ 4.75 µg/mL) | – | – | – | – | – | – | Ki [5]: 9.8 µM; IC50 [12]: 50 nM
O=C(Nc1ccc(Cl)c(C(=O)c2ccc(Cl)cc2)c1)c1cc(Cl)ccc1O | – | – | – | – | – | – | – | – | – | – | – | – | < 0.03 | 16 (≈ 38 µM) | 16 (≈ 38 µM) | 16 (≈ 38 µM) | 16 (≈ 38 µM) | 100 | MIC [2]: 8 µg/mL (≈ 19 µM); MIC ([2]; Escherichia coli, read-out: MIC): 8 µg/mL (≈ 19 µM); MIC [16]: 16 µg/mL (≈ 38 µM); MIC [17]: 16 µg/mL (≈ 38 µM); MIC [18]: 16 µg/mL (≈ 38 µM); MIC [19]: 16 µg/mL (≈ 38 µM); MIC [3]: 0.5 µg/mL (≈ 1.19 µM); MIC ([3]; Mycolicibacterium smegmatis, BCRC 11565, read-out: MIC): 0.5 µg/mL (≈ 1.19 µM); MIC [13]: 4 µg/mL (≈ 9.51 µM); MIC ([13]; Staphylococcus aureus, ATCC 33592, read-out: MIC): 4 µg/mL (≈ 9.51 µM); MIC [21]: 4 µg/mL (≈ 9.51 µM); MIC [14]: >4 µg/mL
Cc1ccc(C(C)C)c(Oc2cc(Cl)ccc2NC(=O)c2cc(Br)cc(Br)c2O)c1 | 0.45 (≈ 0.249 µg/mL) | > 512 | 3.6 (≈ 1.99 µg/mL) | – | 1.8 (≈ 0.997 µg/mL) | 2700 | 19.6 | 19.6 | 19.6 | 19.6 | 1.8 (≈ 0.997 µg/mL) | 1.8 (≈ 0.997 µg/mL) | < 0.03 | 16 (≈ 28.9 µM) | 16 (≈ 28.9 µM) | 16 (≈ 28.9 µM) | 16 (≈ 28.9 µM) | < 25 | Activity [22]: inactive
Cc1ccc(C(C)C)c(Oc2ccccc2NC(=O)c2cc(I)cc(I)c2O)c1 | 13 (≈ 7.97 µg/mL) | > 512 | 13 (≈ 7.97 µg/mL) | 98 | 1.6 (≈ 0.981 µg/mL) | 7200 | 27.8 | 27.8 | 27.8 | 27.8 | 3.3 (≈ 2.02 µg/mL) | 6.5 (≈ 3.99 µg/mL) | < 0.03 | 16 (≈ 26.1 µM) | 16 (≈ 26.1 µM) | 16 (≈ 26.1 µM) | 16 (≈ 26.1 µM) | < 25 | –
CCc1ccc2oc(-c3cccc(NC(=O)c4ccc([N+](=O)[O-])o4)c3)nc2c1 | 1 (≈ 0.377 µg/mL) | > 512 | 0.5 (≈ 0.189 µg/mL) | 98 | 1 (≈ 0.377 µg/mL) | 30300 | – | – | – | – | 0.5 (≈ 0.189 µg/mL) | 1 (≈ 0.377 µg/mL) | 0.06 (≈ 0.159 µM) | 128 (≈ 339 µM) | 12 (≈ 31.8 µM) | 32 (≈ 84.8 µM) | 32 (≈ 84.8 µM) | – | –
O=C(c1ccc(Cl)cc1)c1ccc(Oc2ccc(Cl)cc2)c(NC(=O)c2cc(I)cc(I)c2O)c1 | 11 (≈ 8.03 µg/mL) | > 512 | 44 (≈ 32.1 µg/mL) | 68 | 11 (≈ 8.03 µg/mL) | 2100 | 9.3 | 9.3 | 9.3 | 9.3 | 5.5 (≈ 4.02 µg/mL) | 11 (≈ 8.03 µg/mL) | < 0.03 | 16 (≈ 21.9 µM) | 16 (≈ 21.9 µM) | 16 (≈ 21.9 µM) | 16 (≈ 21.9 µM) | < 25 | –
